According to ChEMBL document CHEMBL3259548, “Design, synthesis and biological evaluation of novel isoniazid derivatives with potent antitubercular activity” (Eur J Med Chem, 2014):
≈ marks a conversion by molar mass, not a printed value.

Tests used:
[1] = tested on: Mycobacterium tuberculosis; assay: Antitubercular activity against Mycobacterium tuberculosis H37Rv ATCC 27294 by BACTEC 960 assay; type: functional
[2] = Octanol-water partition co-efficient, log P of the compound by shake-flask method; type: physicochemical
Vero = assay: Cytotoxicity against african green monkey Vero cells after 48 hrs by MTT assay; type: cell-based; settings: Chlorocebus sabaeus
[3] = Selectivity index, ratio of IC50 for african green monkey Vero cells to MIC for Mycobacterium tuberculosis H37Rv ATCC 27294; type: toxicity, cell-based; settings: read-out: Selectivity Index
Summary of the method: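 Vero cells were seeded at ~4×10^5 cells/mL and grown 48 h at 37 °C in 5% CO2. […] MTT 0.5 mg/mL was added for 2 h and formazan dissolved in DMSO, with absorbance read at 570 nm to give IC50. SI = IC50 / H37Rv MIC (IC99).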

SMILES | MIC [1] | also measured
NNC(=O)c1ccncc1N | 9.86 µM (≈ 1.5 µg/mL) | –
CC(=O)NNC(=O)c1ccncc1 | 44.6 µM (≈ 8 µg/mL) | –
O=C(NNS(=O)(=O)c1ccc([N+](=O)[O-])cc1)c1ccncc1 | 186 µM (≈ 60 µg/mL) | –
O=C(NNS(=O)(=O)c1ccccc1)c1ccncc1 | 10.8 µM (≈ 3 µg/mL) | –
C/C(=N/NC(=O)c1ccncc1)c1cccc(CN2CCNCC2)c1O | 8.61 µM (≈ 3.04 µg/mL) | –
N/C(COc1ccc(Cl)cc1)=N\NC(=O)c1ccncc1 | 10.2 µM (≈ 3.12 µg/mL) | –
O=C(NNC(=O)c1ccncc1)c1ccncc1 | 33 µM (≈ 8 µg/mL) | –
Cc1ccccc1OC/C(N)=N/NC(=O)c1ccncc1 | 44 µM (≈ 12.5 µg/mL) | –
CCCCCCCCC(=O)NNC(=O)c1ccncc1 | 0.09 µM (≈ 0.025 µg/mL) | –
Cc1cccc(OC/C(N)=N/NC(=O)c2ccncc2)c1 | 11 µM (≈ 3.12 µg/mL) | –
Cc1ccc(OC/C(N)=N/NC(=O)c2ccncc2)cc1 | 22 µM (≈ 6.25 µg/mL) | –
N/C(COc1cccc(Cl)c1)=N\NC(=O)c1ccncc1 | 10.2 µM (≈ 3.12 µg/mL) | –
C/C(=N\NC(=O)c1ccncc1)c1cccc(CN(C)C)c1O | 2.29 µM (≈ 0.715 µg/mL) | –
CCCCN(CCCC)Cc1cccc(/C(C)=N/NC(=O)c2ccncc2)c1O | 4.43 µM (≈ 1.76 µg/mL) | –
C/C(=N\NC(=O)c1ccncc1)c1cccc(CN2CCCCC2)c1O | 4.61 µM (≈ 1.62 µg/mL) | –
C/C(=N\NC(=O)c1ccncc1)c1cccc(CN2CCCC2)c1O | 2.2 µM (≈ 0.745 µg/mL) | –
C/C(=N\NC(=O)c1ccncc1)c1cccc(CN2CCOCC2)c1O | 3.57 µM (≈ 1.27 µg/mL) | –
C/C(=N\NC(=O)c1ccncc1)c1cccc(CN(c2ccccc2)c2ccccc2)c1O | 0.56 µM (≈ 0.244 µg/mL) | –
C/C(=N\NC(=O)c1ccncc1)c1cccc(CN2CCN(C)CC2)c1O | 3.36 µM (≈ 1.23 µg/mL) | –
C/C(=N\NC(=O)c1ccncc1)c1cccc(CN(Cc2ccccc2)Cc2ccccc2)c1O | 1.3 µM (≈ 0.604 µg/mL) | –
C/C(=N\NC(=O)c1ccncc1)c1cccc(CN2CCN(c3cc4c(cc3F)c(=O)c(C(=O)O)cn4C3CC3)CC2)c1O | 1.26 µM (≈ 0.754 µg/mL) | –
CCn1cc(C(=O)O)c(=O)c2cc(F)c(N3CCN(Cc4cccc(/C(C)=N/NC(=O)c5ccncc5)c4O)C(C)C3)c(F)c21 (configuration not stated) | 0.9 µM (≈ 0.557 µg/mL) | –
C/C(=N\NC(=O)c1ccncc1)c1cccc(CN2CCN(c3ccccn3)CC2)c1O | 0.88 µM (≈ 0.379 µg/mL) | –
CCCCCCCCCCCCNNC(=O)c1ccncc1 | 0.164 µM (≈ 0.0501 µg/mL) | –

SMILES | MIC [1] | also measured
O=C(NNCc1ccco1)c1ccncc1 | 69.1 µM (≈ 15 µg/mL) | –
Nc1ccc(S(=O)(=O)NNC(=O)c2ccncc2)cc1 | 2050 µM (≈ 600 µg/mL) | –
O=C(N/N=C(\CO)C(O)C(O)C(O)CO)c1ccncc1 (configuration not stated) | 0.2 µM (≈ 0.0599 µg/mL) | –
CNC1C(OC2C(OC3C(O)C(O)C(NC(=N)N)C(O)C3NC(=N)N)OC(C)C2(O)/C=N\NC(=O)c2ccncc2)OC(CO)C(O)C1O (configuration not stated) | 0.214 µM (≈ 0.15 µg/mL) | –
Cc1cc(C(=O)NN)ccn1 | 5.2 µM (≈ 0.786 µg/mL) | –
CCc1cc(C(=O)NN)ccn1 | 21.1 µM (≈ 3.49 µg/mL) | –
CCCc1cc(C(=O)NN)ccn1 | 55.2 µM (≈ 9.89 µg/mL) | –
COc1cc(C(=O)NN)ccn1 | 153 µM (≈ 25.6 µg/mL) | –
CCOc1cc(C(=O)NN)ccn1 | 450 µM (≈ 81.5 µg/mL) | –
NNC(=O)c1ccnc(N)c1 | 14.5 µM (≈ 2.21 µg/mL) | –
CC(=O)Nc1cc(C(=O)NN)ccn1 | 2150 µM (≈ 418 µg/mL) | –
CC(=O)NCc1cc(C(=O)NN)ccn1 | 243 µM (≈ 50.6 µg/mL) | –
CCN(CC)c1cc(C(=O)NN)ccn1 | 717 µM (≈ 149 µg/mL) | –
NNC(=O)c1ccnc(Cl)c1 | 392 µM (≈ 67.3 µg/mL) | –
NNC(=O)c1ccnc(I)c1 | 254 µM (≈ 66.8 µg/mL) | –
NNC(=O)c1ccnc([N+](=O)[O-])c1 | 371 µM (≈ 67.6 µg/mL) | –
NNC(=O)c1ccnc(-c2ccccc2)c1 | 50 µM (≈ 10.7 µg/mL) | –
NNC(=O)c1ccnc(Cc2ccccc2)c1 | 38.5 µM (≈ 8.75 µg/mL) | –
C=Cc1cc(C(=O)NN)ccn1 | 35 µM (≈ 5.71 µg/mL) | –
Cc1ccc(C)n1NC(=O)c1ccncc1 | 46.5 µM (≈ 10 µg/mL) | –
CC(O)(NNC(=O)c1ccncc1)C(=O)O (configuration not stated) | 0.266 µM (≈ 0.0599 µg/mL) | –
O=C(NNC(O)C(Cl)(Cl)Cl)c1ccncc1 (configuration not stated) | 0.141 µM (≈ 0.0401 µg/mL) | –
CC(C)(C#N)NNC(=O)c1ccncc1 | 0.294 µM (≈ 0.06 µg/mL) | –
O=CNNC(=O)c1ccncc1 | 18.2 µM (≈ 3 µg/mL) | –

SMILES | MIC [1] | also measured
CCCCCC/C=N/NC(=O)c1ccncc1 | 0.129 µM (≈ 0.0301 µg/mL) | –
C/C=C/CCCCCCC/C=N/NC(=O)c1ccncc1 | 0.522 µM (≈ 0.15 µg/mL) | –
CCCCCCCCCC/C=N/NC(=O)c1ccncc1 | 1.04 µM (≈ 0.3 µg/mL) | –
CCC(CC)=NNC(=O)c1ccncc1 | 0.097 µM (≈ 0.0199 µg/mL) | –
CCCCC/C(C)=N/NC(=O)c1ccncc1 | 0.129 µM (≈ 0.0301 µg/mL) | –
CC1CCC(=NNC(=O)c2ccncc2)CC1 (configuration not stated) | 0.303 µM (≈ 0.0701 µg/mL) | –
CC(C)COc1ccc(/C=N/NC(=O)c2ccncc2)cc1 | 0.673 µM (≈ 0.2 µg/mL) | –
CC(C)CCOc1ccc(/C=N/NC(=O)c2ccncc2)cc1 | 0.161 µM (≈ 0.0501 µg/mL) | –
CCN(CC)c1ccc(/C=N/NC(=O)c2ccncc2)cc1 | 2.02 µM (≈ 0.6 µg/mL) | –
CC(=O)C/C(C)=N/NC(=O)c1ccncc1 | 3.65 µM (≈ 0.8 µg/mL) | –
O=C(N/N=C/C(O)C(O)C(O)CO)c1ccncc1 (configuration not stated) | 0.186 µM (≈ 0.0501 µg/mL) | –
CC(C)/C=N\NC(=O)c1ccncc1 | 0.523 µM (≈ 0.1 µg/mL) | –
CC(=O)Nc1ccc(/C=N\NC(=O)c2ccncc2)cc1 | 0.283 µM (≈ 0.0799 µg/mL) | –
CC(C)CNNC(=O)c1ccncc1 | 0.517 µM (≈ 0.0999 µg/mL) | –
CCC(C)NNC(=O)c1ccncc1 (configuration not stated) | 2.07 µM (≈ 0.4 µg/mL) | –
CCC(CC)NNC(=O)c1ccncc1 | 14.5 µM (≈ 3 µg/mL) | –
O=C(NNC1CCCCC1)c1ccncc1 | 22.8 µM (≈ 5 µg/mL) | –
CC1CCCC(NNC(=O)c2ccncc2)C1 (configuration not stated) | 17.1 µM (≈ 4 µg/mL) | –
CC1CCC(NNC(=O)c2ccncc2)CC1 (configuration not stated) | 21.4 µM (≈ 5 µg/mL) | –
O=Cc1cccc(/C=N/NC(=O)c2ccncc2)c1 | 0.28 µM (≈ 0.0709 µg/mL) | logP [2]: 1.33; IC50 (Vero): > 200 µM; selectivity ratio [3]: > 724
O=Cc1ccc(/C=N/NC(=O)c2ccncc2)cc1 | 0.24 µM (≈ 0.0608 µg/mL) | logP [2]: 1.32; IC50 (Vero): > 200 µM; selectivity ratio [3]: > 844
O=C(N/N=C/c1cccc(CO)c1)c1ccncc1 | 0.47 µM (≈ 0.12 µg/mL) | logP [2]: 0.902; IC50 (Vero): > 200 µM; selectivity ratio [3]: > 425
O=C(N/N=C/c1ccc(CO)cc1)c1ccncc1 | 0.27 µM (≈ 0.0689 µg/mL) | logP [2]: 0.731; IC50 (Vero): > 200 µM; selectivity ratio [3]: > 729
O=C(NN=C1CCCC1)c1ccncc1 | 0.2 µM (≈ 0.0406 µg/mL) | logP [2]: 0.22; IC50 (Vero): > 190 µM; selectivity ratio [3]: > 965

SMILES | MIC [1] | also measured
O=C(NN=C1CCC(c2ccccc2)CC1)c1ccncc1 (configuration not stated) | 0.27 µM (≈ 0.0792 µg/mL) | logP [2]: 1.97; IC50 (Vero): > 200 µM; selectivity ratio [3]: > 733
COC(=O)c1ccc(/C=N/NC(=O)c2ccncc2)cc1 | 1.06 µM (≈ 0.3 µg/mL) | logP [2]: 1.32
O=C(N/N=C/c1ccc(Oc2ccccc2)cc1)c1ccncc1 | 0.95 µM (≈ 0.301 µg/mL) | logP [2]: 3.7
CCCCCCCCCC(=O)NNC(=O)c1ccncc1 | 0.38 µM (≈ 0.111 µg/mL) | logP [2]: 3.46; IC50 (Vero): > 75 µM; selectivity ratio [3]: > 530
CCCCCC(C)C(=O)NNC(=O)c1ccncc1 (configuration not stated) | 3.04 µM (≈ 0.801 µg/mL) | logP [2]: 2.09
O=C(NNC1CCC(c2ccccc2)CC1)c1ccncc1 (configuration not stated) | 0.44 µM (≈ 0.13 µg/mL) | logP [2]: 2.83; IC50 (Vero): > 200 µM; selectivity ratio [3]: > 454
NNC(=O)c1ccnc(NN)c1 | 0.42 µM (≈ 0.0702 µg/mL) | logP [2]: -0.541; IC50 (Vero): > 200 µM; selectivity ratio [3]: > 478
O=C(NNC(=O)C(O)C(O)C(O)CO)c1ccncc1 (configuration not stated) | 0.501 µM (≈ 0.143 µg/mL) | –
CCN(CC)CN(C)c1ccc(/C=N/NC(=O)c2ccncc2)cc1 | 0.236 µM (≈ 0.0801 µg/mL) | –
O=C(NNC(=O)C(O)C(OC1OC(CO)C(O)C(O)C1O)C(O)CO)c1ccncc1 (configuration not stated) | 0.346 µM (≈ 0.155 µg/mL) | –
N/C(COc1ccc([N+](=O)[O-])cc1)=N/NC(=O)c1ccncc1 | 19.8 µM (≈ 6.25 µg/mL) | –
C/C(=N/NC(=O)c1ccncc1)c1cccc(CN2CCN(Cc3ccccn3)CC2)c1O | 0.87 µM (≈ 0.387 µg/mL) | –
C/C(=N/NC(=O)c1ccncc1)c1cccc(CN2CCN(Cc3ccc(F)cn3)CC2)c1O | 2.04 µM (≈ 0.944 µg/mL) | –
NNC(=O)c1ccnc(F)c1 | 2.58 µM (≈ 0.4 µg/mL) | –
Cc1cnccc1C(=O)NN | 1320 µM (≈ 200 µg/mL) | –
NNC(=O)c1ccnc(Br)c1 | 69.4 µM (≈ 15 µg/mL) | –
C/C=N/NC(=O)c1ccncc1 | 0.245 µM (≈ 0.04 µg/mL) | –
CCN(CC)Cc1cccc(/C(C)=N\NC(=O)c2ccncc2)c1O | 3.93 µM (≈ 1.34 µg/mL) | –
CC(C)=NNC(=O)c1ccncc1 | 0.113 µM (≈ 0.02 µg/mL) | –
O=C(NN=C1CCCCC1)c1ccncc1 | 0.028 µM (≈ 0.00608 µg/mL) | –
CC(C)NNC(=O)c1ccncc1 [IPRONIAZID] | 2.23 µM (≈ 0.4 µg/mL) | –
NNC(=O)c1ccncc1 [ISONIAZID] | 0.146 µM (≈ 0.02 µg/mL) | logP [2]: -0.851; IC50 (Vero): > 200 µM; selectivity ratio [3]: > 686
